Test results published in paper PMC3983674 (Journal of immunology (Baltimore, Md. : 1950), 2014).
Ends that are not written are not given here.

How the values were obtained:
[1] = Cytosolic peptide stability assay; details: for half-life: human, s9; for A02-SL9 epitope half-life reduced by (fold vs control): average of 4 experiments, Fig 3B
aminopeptidase = assay: Aminopeptidase activity in live PBMC; type: cell-based, human; details: for Effect on aminopeptidase activities: live PBMC, increasing concentrations, Fig 1C
[2] = system: tryptic activity of proteasomes; assay: Proteasome tryptic activity in live PBMC; type: cell-based, human; details: increasing concentrations, Fig 1C
In short: (§1)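 Fresh PBMC were isolated from HIV-negative donor buffy coats by Ficoll-Hypaque and pretreated for 30 min at 37°C with increasing concentrations of test compound (DMSO solutions). Digitonin (0.0025% final) was added, then Suc-LLVY-Amc (chymotryptic) or BocLRR-Amc (tryptic), each at 50 µmol/L. Fluorescence was read every 5 min at 37°C. Maximum slope, minus no-cell background, was expressed as % of the DMSO control. MG-132 (10 µmol/L) was used as the specificity control. Data are from 6–8 donors.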

[3] = system: chymotryptic activity of proteasomes; assay: Proteasome chymotryptic activity in live PBMC; type: cell-based, human; details: PI pretreatment 30 min 37°C, increasing concentrations, Fig 1C
In short: as §1

[4] = system: caspase-like activity of proteasomes; assay: Proteasome caspase-like activity in live PBMC; type: cell-based, human; details: PI pretreatment 30 min 37°C, Fig 1C
[5] = system: proteasomal and aminopeptidase activities; assay: Proteasomal and aminopeptidase activities in PBMC; type: cell-based, human; details: unpublished data
[6] = system: HLA-matched B cells infected with VSVg-pseudotyped HIV; type: cell-based, human
[7] = system: purified mouse or human 20S proteasomes; details: ref [30]–[32]; cited from earlier work
PBMC cytosolic extracts = assay: HIV epitope processing assay; type: biochemical, human
in vitro = details: human, s9

## CC[C@H](C)[C@H](NC(=O)[C@H](C)N)C(=O)N[C@@H](Cc1ccccc1)C(=O)N[C@@H](CCC(N)=O)C(=O)N[C@@H](CO)C(=O)N[C@@H](CO)C(=O)N[C@@H](CCSC)C(=O)N[C@H](C(=O)N[C@@H](CCCCN)C(=O)O)[C@@H](C)O [ATK9]
[1]
  half-life: 37.2 min

## COC(=O)N[C@H](C(=O)N[C@@H](Cc1ccccc1)[C@@H](O)CN(Cc1ccc(-c2ccccn2)cc1)NC(=O)[C@@H](NC(=O)OC)C(C)(C)C)C(C)(C)C [Atazanavir]
aminopeptidase
  Effect on aminopeptidase activities: no change
[2]
  Effect on proteasome tryptic activity: not affected
[1]; PBMC extracts pretreated with 2 µM or 5 µM PI
  A02-SL9 epitope half-life reduced by (fold vs control): 1.33 fold
[3]
  Effect on chymotryptic activity of proteasome: did not change

## CC(C)C[C@H](NC(=O)[C@@H](O)[C@H](N)Cc1ccccc1)C(=O)O [Bestatin]
aminopeptidase; 120 µM
  Aminopeptidase activity reduced by (fold compared to the control): 20 fold
aminopeptidase; PBMC, 120 µM inhibitor, Leu-amc, control max slope 145.35
  Aminopeptidase activity, max slope of fluorescence emission: 7.25

## CC(C)CN(C[C@@H](O)[C@H](Cc1ccccc1)NC(=O)O[C@H]1CO[C@H]2OCC[C@H]21)S(=O)(=O)c1ccc(N)cc1 [Darunavir]
aminopeptidase
  Effect on aminopeptidase activities: no change
[4]
  Effect on proteasomal caspase-like activity: not affected
[2]
  Effect on proteasome tryptic activity: not affected
[3]
  Effect on chymotryptic activity of proteasome: did not change

## CC(C)Nc1cccnc1N1CCN(C(=O)c2cc3cc(NS(C)(=O)=O)ccc3[nH]2)CC1 [Delavirdine]
[5]
  Effect on the proteasomal and aminopeptidase activities: did not have any significant effect

## CC(C)(C)NC(=O)[C@@H]1CN(Cc2cccnc2)CCN1C[C@@H](O)C[C@@H](Cc1ccccc1)C(=O)N[C@H]1c2ccccc2C[C@H]1O [Indinavir]
aminopeptidase
  Effect on aminopeptidase activities: no change
[4]
  Effect on proteasomal caspase-like activity: not affected
[2]
  Effect on proteasome tryptic activity: not affected
[6]
  Killing of HIV-infected cells by A11-ATK9 CTL, reduced by (fold vs DMSO): 3 fold
  Killing of HIV-infected cells by B57-KF11 CTL, reduced by (fold vs DMSO): 1.9 fold

## CC[C@H](C)[C@H](NC(=O)[C@@H](NC(=O)[C@H](CCC(=O)O)NC(=O)[C@@H]1CCCN1C(=O)[C@H](CO)NC(=O)[C@H](Cc1ccccc1)NC(=O)[C@H](C)NC(=O)[C@@H](N)CCCCN)C(C)C)C(=O)N1CCC[C@H]1C(=O)N[C@@H](CCSC)C(=O)N[C@@H](Cc1ccccc1)C(=O)O [KF11]
[1]
  half-life: 25.7 min

## Cc1c(O)cccc1C(=O)N[C@@H](CSc1ccccc1)[C@H](O)CN1C[C@H]2CCCC[C@H]2C[C@H]1C(=O)NC(C)(C)C [Nelfinavir]
[4]
  Effect on proteasomal caspase-like activity: not affected
[7]
  Activity of purified mouse or human 20S proteasomes and proteasome activity in immortalized cells: inhibit
[6]
  Effect on killing of HIV-infected cells by B57-ISW9 CTL: had no effect
  Killing of HIV-infected cells by A11-ATK9 CTL, reduced by (fold vs DMSO): 4.8 fold
  Killing of HIV-infected cells by B57-ISW9 CTL, inhibited (fold vs DMSO): 1.2 fold
  Killing of HIV-infected cells by B57-KF11 CTL, reduced by (fold vs DMSO): 2.44 fold
  Lysis of HIV-infected cells by B57-TW10 CTL, decreased (fold vs DMSO): 1.46 fold
[1]; […]
  A02-SL9 epitope half-life reduced by (fold vs control): 1.25 fold

## CC(C)c1nc(CN(C)C(=O)N[C@H](C(=O)N[C@@H](Cc2ccccc2)C[C@H](O)[C@H](Cc2ccccc2)NC(=O)OCc2cncs2)C(C)C)cs1 [Ritonavir]
[4]
  Effect on proteasomal caspase-like activity: did not enhance
[7]
  Activity of purified mouse or human 20S proteasomes and proteasome activity in immortalized cells: inhibit
PBMC cytosolic extracts; 3ISW9 degradation, 10 µM PI, 60 min, 3% in control
  ISW9 as % of total peptides: 14%
PBMC cytosolic extracts; supplemental figure 3
  Production of A25-QW11 epitope from 3ISW9: reduced
  Production of B15-HL9 epitope from 3ISW9: reduced
[6]
  Kinetics of killing and maximum lysis by B57-ISW9 CTL: enhanced
  Kinetics of killing and maximum lysis by B57-KF11 CTL: slower and the maximum lysis reduced
[1]; several peptides, unpublished data
  Cytosolic stability of optimal epitopes derived from CMV, HCV, Influenza or EBV: increasing

## CC(C)(C)NC(=O)[C@@H]1C[C@@H]2CCCC[C@@H]2CN1C[C@@H](O)[C@H](Cc1ccccc1)NC(=O)[C@H](CC(N)=O)NC(=O)c1ccc2ccccc2n1 [Saquinavir]
[7]
  Activity of purified mouse or human 20S proteasomes and proteasome activity in immortalized cells: inhibit
PBMC cytosolic extracts; 3ISW9 degradation, 10 µM
  2-ISW9 ([…]) precursor production vs control or Kaletra treatment: at least twice less

## Nc1ccn([C@@H]2CS[C@H](CO)O2)c(=O)n1 [lamivudine, Lamivudine]
[5]
  Effect on the proteasomal and aminopeptidase activities: did not have any significant effect

## ISPRTLNAW [ISW9]
In vitro
  half-life: 14.8 min
